≈ marks a conversion by molar mass, not a printed value. Calls of active or inactive are those of the source.
What was measured:
Staphylococcus aureus [1] = test: Antibacterial activity against methicillin-resistant Staphylococcus aureus isolate A4.018 by CLSI M07-A8 method; format: functional
Streptococcus pneumoniae = test: Antibacterial activity against Streptococcus pneumoniae by CLSI M07-A8 method; format: functional, organism-based
Method in brief: (§1)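 Broth microdilution MIC run per CLSI M07-A8 (2009).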

Enterococcus faecalis [2] = test: Antibacterial activity against Enterococcus faecalis ATCC 29212 by CLSI M07-A8 method; format: functional; method in brief: as §1
Enterococcus faecalis [3] = test: Antibacterial activity against Enterococcus faecalis isolate NB04025 infected in CD1 mouse assessed as protection against bacterial infection administered immediately after infection measured on day 5; format: functional; details: isolate NB04025, 120 h
Method in brief: (§2)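 Mouse lethal systemic infection: ip injection of 1 × 10^8 cfu/mouse (10−100× minimal lethal dose), E. faecalis in 50% sterile rat fecal extract, S. aureus in 0.9% NaCl. Therapy by tail-vein bolus at several doses, six mice per group. Started immediately for E. faecalis; at 1 and 5 h post-inoculation for S. aureus.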

Enterococcus faecium = test: Antibacterial activity against Enterococcus faecium 7130724 by CLSI M07-A8 method; format: functional; method in brief: as §1
Streptococcus pyogenes = test: Antibacterial activity against Streptococcus pyogenes ATCC BAA-595 by CLSI M07-A8 method; format: functional; method in brief: as §1
Staphylococcus aureus [4] = test: Antibacterial activity against Staphylococcus aureus ATCC 49951 infected in CD1 mouse assessed as protection against bacterial infection administered 5 hrs post infection measured on day 5; format: functional; method in brief: as §2
Staphylococcus aureus [5] = test: Antibacterial activity against GE2270-A-resistant Staphylococcus aureus harboring tufA G258D mutant gene by CLSI M07-A8 method; format: functional
Escherichia coli = test: Antibacterial activity against Escherichia coli S30 assessed as inhibition of protein synthesis after 2 hrs by luminescence analysis; details: S30, 2 h

| SMILES | MIC (Staphylococcus aureus [1]) [µg/mL] | Activity (Streptococcus pneumoniae) | MIC (Enterococcus faecalis [2]) [µg/mL] | ED50 (Enterococcus faecalis [3]) [mg/kg] | MIC (Enterococcus faecium) [µg/mL] | MIC (Streptococcus pyogenes) [µg/mL] | ED50 (Staphylococcus aureus [4]) [mg/kg] | Activity (Staphylococcus aureus [5]) | IC50 (Escherichia coli) [nM] | MIC (Staphylococcus aureus [5]) [µg/mL] |
| --- | --- | --- | --- | --- | --- | --- | --- | --- | --- | --- |
| CNC(=O)C[C@@H]1NC(=O)c2csc(n2)-c2ccc(-c3nc(NC(=O)c4ccc(C(=O)O)cn4)cs3)nc2-c2csc(n2)-c2csc(n2)[C@H]([C@@H](O)c2ccccc2)NC(=O)CNC(=O)c2nc(sc2COC)[C@H](C(C)C)NC(=O)c2nc1sc2C | 0.25 (≈ 0.201 µM) | Active | 0.125 (≈ 0.1 µM) | 0.8 | < 0.06 | 4 (≈ 3.21 µM) | 4.4 |  |  |  |
| CNC(=O)C[C@@H]1NC(=O)c2csc(n2)-c2ccc(-c3nc(NC(=O)O[C@H]4C[C@@H](C(=O)O)C4)cs3)nc2-c2csc(n2)-c2csc(n2)[C@H]([C@@H](O)c2ccccc2)NC(=O)CNC(=O)c2nc(sc2COC)[C@H](C(C)C)NC(=O)c2nc1sc2C | 0.06 (≈ 0.0484 µM) | Active | 0.06 (≈ 0.0484 µM) | 1 | 0.03 (≈ 0.0242 µM) | 1 (≈ 0.807 µM) | 2.9 |  |  |  |
| CNC(=O)C[C@@H]1NC(=O)c2csc(n2)-c2ccc(-c3nc(NC(=O)OCCCC(=O)O)cs3)nc2-c2csc(n2)-c2csc(n2)[C@H]([C@@H](O)c2ccccc2)NC(=O)CNC(=O)c2nc(sc2COC)[C@H](C(C)C)NC(=O)c2nc1sc2C | 0.06 (≈ 0.0489 µM) | Active | 0.03 (≈ 0.0245 µM) | 3.1 | 0.06 (≈ 0.0489 µM) | 1 (≈ 0.815 µM) | 5.4 | inactive |  |  |
| CNC(=O)C[C@@H]1NC(=O)c2csc(n2)-c2ccc(-c3nc(NC(=O)c4cnc(C(=O)O)cn4)cs3)nc2-c2csc(n2)-c2csc(n2)[C@H]([C@@H](O)c2ccccc2)NC(=O)CNC(=O)c2nc(sc2COC)[C@H](C(C)C)NC(=O)c2nc1sc2C | 0.5 (≈ 0.401 µM) | Active | 0.25 (≈ 0.201 µM) | 2.2 | 0.25 (≈ 0.201 µM) | 8 (≈ 6.42 µM) | 13.9 |  |  |  |
| CNC(=O)C[C@@H]1NC(=O)c2csc(n2)-c2ccc(-c3nc(NC(=O)CCCN(C)C)cs3)nc2-c2csc(n2)-c2csc(n2)[C@H]([C@@H](O)c2ccccc2)NC(=O)CNC(=O)c2nc(sc2COC)[C@H](C(C)C)NC(=O)c2nc1sc2C | 1 (≈ 0.827 µM) | Active | 0.5 (≈ 0.413 µM) |  | 1 (≈ 0.827 µM) | 4 (≈ 3.31 µM) |  |  | 2600 |  |
| CNC(=O)C[C@@H]1NC(=O)c2csc(n2)-c2ccc(-c3nc(NC(=O)C(F)(F)F)cs3)nc2-c2csc(n2)-c2csc(n2)[C@H]([C@@H](O)c2ccccc2)NC(=O)CNC(=O)c2nc(sc2COC)[C@H](C(C)C)NC(=O)c2nc1sc2C | > 32 | Active | 1 (≈ 0.839 µM) |  | 1 (≈ 0.839 µM) | > 32 |  |  | > 32000 |  |
| CNC(=O)C[C@@H]1NC(=O)c2csc(n2)-c2ccc(-c3nc(NC(=O)CCCO)cs3)nc2-c2csc(n2)-c2csc(n2)[C@H]([C@@H](O)c2ccccc2)NC(=O)CNC(=O)c2nc(sc2COC)[C@H](C(C)C)NC(=O)c2nc1sc2C | 1 (≈ 0.846 µM) | Active | 0.5 (≈ 0.423 µM) |  | 0.5 (≈ 0.423 µM) | > 32 |  |  | > 16000 |  |
| CNC(=O)C[C@@H]1NC(=O)c2csc(n2)-c2ccc(-c3nc(NC(=O)[C@H](CN)CCC(=O)O)cs3)nc2-c2csc(n2)-c2csc(n2)[C@H]([C@@H](O)c2ccccc2)NC(=O)CNC(=O)c2nc(sc2COC)[C@H](C(C)C)NC(=O)c2nc1sc2C | 1 (≈ 0.807 µM) | Active | 0.5 (≈ 0.403 µM) | > 60 | 1 (≈ 0.807 µM) | > 32 | 9.5 | inactive |  |  |
| CNC(=O)C[C@@H]1NC(=O)c2csc(n2)-c2ccc(-c3nc(NC(=O)OCCCCN)cs3)nc2-c2csc(n2)-c2csc(n2)[C@H]([C@@H](O)c2ccccc2)NC(=O)CNC(=O)c2nc(sc2COC)[C@H](C(C)C)NC(=O)c2nc1sc2C | 1 (≈ 0.825 µM) | Active | 0.5 (≈ 0.413 µM) |  | 1 (≈ 0.825 µM) | 8 (≈ 6.6 µM) | 6.48 | inactive |  |  |
| CNC(=O)C[C@@H]1NC(=O)c2csc(n2)-c2ccc(-c3nc(NC(=O)[C@H](C)CCC(=O)O)cs3)nc2-c2csc(n2)-c2csc(n2)[C@H]([C@@H](O)c2ccccc2)NC(=O)CNC(=O)c2nc(sc2COC)[C@H](C(C)C)NC(=O)c2nc1sc2C | 0.25 (≈ 0.204 µM) | Active | 0.25 (≈ 0.204 µM) | 11.1 | 0.5 (≈ 0.408 µM) | 4 (≈ 3.27 µM) | 10.6 | inactive |  |  |
| CNC(=O)C[C@@H]1NC(=O)c2csc(n2)-c2ccc(-c3nc(NC(=O)OCCCC(N)=O)cs3)nc2-c2csc(n2)-c2csc(n2)[C@H]([C@@H](O)c2ccccc2)NC(=O)CNC(=O)c2nc(sc2COC)[C@H](C(C)C)NC(=O)c2nc1sc2C | 0.5 (≈ 0.408 µM) | Active | 0.25 (≈ 0.204 µM) |  | 0.25 (≈ 0.204 µM) | > 32 |  |  | 2400 |  |
| CNC(=O)C[C@@H]1NC(=O)c2csc(n2)-c2ccc(-c3nc(NC(=O)CCCCN)cs3)nc2-c2csc(n2)-c2csc(n2)[C@H]([C@@H](O)c2ccccc2)NC(=O)CNC(=O)c2nc(sc2COC)[C@H](C(C)C)NC(=O)c2nc1sc2C | 1 (≈ 0.836 µM) | Active | 0.5 (≈ 0.418 µM) |  | 1 (≈ 0.836 µM) | 4 (≈ 3.35 µM) |  |  | 1900 |  |
| CNC(=O)C[C@@H]1NC(=O)c2csc(n2)-c2ccc(-c3nc(NC(=O)CC[C@H](N)C(=O)O)cs3)nc2-c2csc(n2)-c2csc(n2)[C@H]([C@@H](O)c2ccccc2)NC(=O)CNC(=O)c2nc(sc2COC)[C@H](C(C)C)NC(=O)c2nc1sc2C | > 32 | Active | > 32 |  | > 32 | > 32 |  | inactive |  |  |
| CNC(=O)C[C@@H]1NC(=O)c2csc(n2)-c2ccc(-c3nc(NC(=O)OCCC[C@H](N)C(=O)O)cs3)nc2-c2csc(n2)-c2csc(n2)[C@H]([C@@H](O)c2ccccc2)NC(=O)CNC(=O)c2nc(sc2COC)[C@H](C(C)C)NC(=O)c2nc1sc2C | 8 (≈ 6.37 µM) | Active | 8 (≈ 6.37 µM) |  | 32 (≈ 25.5 µM) | 8 (≈ 6.37 µM) |  | inactive |  |  |
| CNC(=O)C[C@@H]1NC(=O)c2csc(n2)-c2ccc(-c3nc(NC(=O)O[C@H]4CC[C@H](N)CC4)cs3)nc2-c2csc(n2)-c2csc(n2)[C@H]([C@@H](O)c2ccccc2)NC(=O)CNC(=O)c2nc(sc2COC)[C@H](C(C)C)NC(=O)c2nc1sc2C | 1 (≈ 0.808 µM) | Active | 0.5 (≈ 0.404 µM) | < 3.3 | 0.5 (≈ 0.404 µM) | 8 (≈ 6.46 µM) | 19.3 | inactive |  |  |
| CNC(=O)C[C@@H]1NC(=O)c2csc(n2)-c2ccc(-c3nc(NC(=O)OC4CC(C)(C)NC(C)(C)C4)cs3)nc2-c2csc(n2)-c2csc(n2)[C@H]([C@@H](O)c2ccccc2)NC(=O)CNC(=O)c2nc(sc2COC)[C@H](C(C)C)NC(=O)c2nc1sc2C | 1 (≈ 0.781 µM) | Active | 1 (≈ 0.781 µM) |  | 0.5 (≈ 0.391 µM) | 8 (≈ 6.25 µM) |  | inactive |  |  |
| CNC(=O)C[C@@H]1NC(=O)c2csc(n2)-c2ccc(-c3nc(NC(=O)CCC(=O)O)cs3)nc2-c2csc(n2)-c2csc(n2)[C@H]([C@@H](O)c2ccccc2)NC(=O)CNC(=O)c2nc(sc2COC)[C@H](C(C)C)NC(=O)c2nc1sc2C | 0.25 (≈ 0.209 µM) | Active | 0.25 (≈ 0.209 µM) |  | 0.5 (≈ 0.418 µM) | 4 (≈ 3.34 µM) |  | inactive |  |  |
| CNC(=O)C[C@@H]1NC(=O)c2csc(n2)-c2ccc(-c3nc(NC(=O)OCCN)cs3)nc2-c2csc(n2)-c2csc(n2)[C@H]([C@@H](O)c2ccccc2)NC(=O)CNC(=O)c2nc(sc2COC)[C@H](C(C)C)NC(=O)c2nc1sc2C | 1 (≈ 0.845 µM) | Active | 1 (≈ 0.845 µM) |  | 1 (≈ 0.845 µM) | 16 (≈ 13.5 µM) |  | inactive |  |  |
| CNC(=O)C[C@@H]1NC(=O)c2csc(n2)-c2ccc(-c3nc(NC(=O)OC(C)(C)C)cs3)nc2-c2csc(n2)-c2csc(n2)[C@H]([C@@H](O)c2ccccc2)NC(=O)CNC(=O)c2nc(sc2COC)[C@H](C(C)C)NC(=O)c2nc1sc2C | > 128 | Active | > 128 |  | > 128 | > 128 |  |  |  | > 32 |
| CNC(=O)C[C@@H]1NC(=O)c2csc(n2)-c2ccc(-c3nc(NC(=O)NCCC(=O)O)cs3)nc2-c2csc(n2)-c2csc(n2)[C@H]([C@@H](O)c2ccccc2)NC(=O)CNC(=O)c2nc(sc2COC)[C@H](C(C)C)NC(=O)c2nc1sc2C | 1 (≈ 0.825 µM) | Active | 1 (≈ 0.825 µM) |  | 2 (≈ 1.65 µM) | 8 (≈ 6.6 µM) |  |  |  | > 32 |
| CNC(=O)C[C@@H]1NC(=O)c2csc(n2)-c2ccc(-c3nc(NC(=O)COCC(=O)O)cs3)nc2-c2csc(n2)-c2csc(n2)[C@H]([C@@H](O)c2ccccc2)NC(=O)CNC(=O)c2nc(sc2COC)[C@H](C(C)C)NC(=O)c2nc1sc2C | 0.5 (≈ 0.412 µM) | Active | 0.5 (≈ 0.412 µM) |  | 2 (≈ 1.65 µM) | 4 (≈ 3.3 µM) |  | inactive |  |  |
| CNC(=O)C[C@@H]1NC(=O)c2csc(n2)-c2ccc(-c3nc(NC(=O)NCCCC(=O)O)cs3)nc2-c2csc(n2)-c2csc(n2)[C@H]([C@@H](O)c2ccccc2)NC(=O)CNC(=O)c2nc(sc2COC)[C@H](C(C)C)NC(=O)c2nc1sc2C | 1 (≈ 0.816 µM) | Active | 1 (≈ 0.816 µM) |  | 4 (≈ 3.26 µM) | 16 (≈ 13.1 µM) |  | inactive |  |  |
